According to ChEMBL document CHEMBL3526105, “Cytochrome P450-mediated oxidative metabolism of abused synthetic cannabinoids found in K2/Spice: identification of novel cannabinoid receptor ligands” (Drug Metab Dispos, 2012):
Active and inactive are the calls of the source. The calls are words filed in the database; no cut-off is given here.

Columns and labels:
[1] = molecular target: Cannabinoid receptor 1 (Mus musculus) (UniProt P47746); experiment: Activation of CB1 receptor in B6SJL mouse brain membrane assessed as [35S]-GTPgammaS binding at 10 uM after 30 mins by liquid scintillation spectrophotometric analysis in presence of O-2050; type: functional, cell membranes
[2] = molecular target: Cannabinoid receptor 1 (Mus musculus) (UniProt P47746); experiment: Activation of CB1 receptor in B6SJL mouse brain membrane assessed as [35S]-GTPgammaS binding at 10 uM after 30 mins by liquid scintillation spectrophotometric analysis; type: functional, cell membranes
Summary of the method: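 Mouse brain membrane homogenate (25 μg; whole B6SJL brains, pooled, Dounce-homogenised, spun 40,000g three times). Incubated with […], 0.1 nM [35S]GTPγS in 20 mM HEPES, 10 mM MgCl2, 100 mM NaCl, 20 U/l adenosine deaminase, 0.05% BSA, 30 min at 30°C, triplicate. Nonspecific binding with 10 μM unlabelled GTPγS. Stopped by GF/B filtration; filters counted by scintillation.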

[3] = molecular target: T1, Cytochrome P450 3A4 (Homo sapiens, UniProt P08684); experiment: Drug metabolism assessed as human recombinant CYP3A4-mediated (1-(4-hydroxypentyl)-1H-indol-3-yl)(naphthalen-1-yl)methanone formation at 10 uM after 90 mins by LC-MS/MS analysis; type: ADME; settings: recombinant enzyme, 1.5 h
Summary of the method: (§1)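 Recombinant human CYP2E1 or CYP3A4 (2 pmol) incubated with substrate at 10 μM final, dried from ethanol. Buffer 0.1 M KPO4 pH 7.4 with NADPH-regenerating system, which starts the reaction. 90 min at 37°C, triplicate, with no-substrate, no-protein and no-NADPH controls. Stopped with ethanol, centrifuged, and metabolites quantified by LC-MS/MS.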

[4] = molecular target: Cytochrome b5 (Homo sapiens, UniProt P00167); experiment: Drug metabolism assessed as cytochrome b5 (unknown origin)-mediated (5-hydroxy-1-pentyl-1H-indol-3-yl)(naphthalen-1-yl)methanone formation at 10 uM after 90 mins by LC-MS/MS analysis in presence of oxidoreductase; type: ADME; settings: 1.5 h
[5] = system: Liver microsome; experiment: Drug metabolism in human liver microsomes assessed as (5-hydroxy-1-pentyl-1H-indol-3-yl)(naphthalen-1-yl)methanone formation at 10 uM after 20 mins by LC-MS/MS analysis; type: ADME
Summary of the method: (§2)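 Pooled human liver microsomes (75 μg) incubated with 10 μM substrate in 0.1 M KPO4 pH 7.4 with NADPH-regenerating system at 37°C. Reaction stopped with ethanol, centrifuged. Analytes quantified by positive-ESI LC-MS/MS against standards matrix-matched in reaction mixture, with confirmation by SRM-triggered enhanced product ion spectra library matching.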

[6] = Drug metabolism in human urine assessed as (1-(4-hydroxypentyl)-1H-indol-3-yl)(naphthalen-1-yl)methanone formation by LC-MS/MS analysis; type: ADME, tissue-based
Summary of the method: (§3)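 Urine from suspected users (40 μl) incubated with or without β-glucuronidase (1.6 U/μl final) in 0.1 M sodium acetate pH 5.0, 60 min at 37°C with shaking. Analysed by positive-ESI LC-MS/MS against standards matrix-matched in blank pooled human urine, with confirmation by enhanced product ion spectra.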

[7] = system: Liver microsome; experiment: Drug metabolism in human liver microsomes assessed as (6-hydroxy-1-pentyl-1H-indol-3-yl)(naphthalen-1-yl)methanone formation at 10 uM after 20 mins by LC-MS/MS analysis; type: ADME; summary of the method: as §2
[8] = molecular target: T1, Cytochrome P450 3A4; experiment: Drug metabolism assessed as human recombinant CYP3A4-mediated (1-(5-hydroxypentyl)-1H-indol-3-yl)(naphthalen-1-yl)methanone formation at 10 uM after 90 mins by LC-MS/MS analysis; type: ADME; settings: recombinant enzyme, 1.5 h; summary of the method: as §1
[9] = molecular target: T2, Cytochrome P450 2E1 (Homo sapiens, UniProt P05181); experiment: Drug metabolism assessed as human recombinant CYP2E1-mediated (1-(5-hydroxypentyl)-1H-indol-3-yl)(naphthalen-1-yl)methanone formation at 10 uM after 90 mins by LC-MS/MS analysis; type: ADME; settings: recombinant enzyme, 1.5 h; summary of the method: as §1
[10] = molecular target: T2, Cytochrome P450 2E1; experiment: Drug metabolism assessed as human recombinant CYP2E1-mediated 5-(3-(1-naphthoyl)-1H-indol-1-yl)pentanoic acid formation at 10 uM after 90 mins by LC-MS/MS analysis; type: ADME; settings: recombinant enzyme, 1.5 h; summary of the method: as §1
[11] = molecular target: T1, Cytochrome P450 3A4; experiment: Drug metabolism assessed as human recombinant CYP3A4-mediated 5-(3-(1-naphthoyl)-1H-indol-1-yl)pentanoic acid formation at 10 uM after 90 mins by LC-MS/MS analysis; type: ADME; settings: recombinant enzyme, 1.5 h; summary of the method: as §1
[12] = system: Liver microsome; experiment: Drug metabolism in human liver microsomes assessed as (7-hydroxy-1-pentyl-1H-indol-3-yl)(naphthalen-1-yl)methanone formation at 10 uM after 20 mins by LC-MS/MS analysis; type: ADME; summary of the method: as §2
[13] = molecular target: Cannabinoid receptor 1 (Mus musculus, UniProt P47746); experiment: Displacement of [3H]CP-55,940 from CB1 receptor in B6SJL mouse brain membrane after 90 mins by liquid scintillation spectrophotometric analysis; type: cell membranes
Summary of the method: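 B6SJL mouse brain membranes (50 μg) with 0.2 nM [3H]CP-55,940 and competitor at 0.1 nM–10 μM. Buffer 5 mM MgCl2, 50 mM Tris, 0.05% BSA; 90 min at room temperature, triplicate. Nonspecific binding set with 10 μM WIN-55,212-2. Filtered on GF/B, washed with Tris/BSA, counted by scintillation. Specific binding given as % of vehicle.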

[14] = Drug metabolism in human urine assessed as (1-(5-hydroxypentyl)-1H-indol-3-yl)(naphthalen-1-yl)methanone formation by LC-MS/MS analysis; type: ADME, tissue-based; summary of the method: as §3
[15] = Drug metabolism in human urine assessed as 5-(3-(1-naphthoyl)-1H-indol-1-yl)pentanoic acid formation by LC-MS/MS analysis; type: ADME, tissue-based; summary of the method: as §3
[16] = molecular target: T2, Cytochrome P450 2E1; experiment: Drug metabolism assessed as human recombinant CYP2E1-mediated (1-(4-hydroxypentyl)-1H-indol-3-yl)(naphthalen-1-yl)methanone formation at 10 uM after 90 mins by LC-MS/MS analysis; type: ADME; settings: recombinant enzyme, 1.5 h; summary of the method: as §1
[17] = molecular target: T3, Cytochrome P450 2C19 (Homo sapiens, UniProt P33261); experiment: Drug metabolism assessed as intrinsic clearance for human recombinant CYP2C19-mediated compound formation per nmol protein treated with JWH-018 at 10 uM after 90 mins; type: ADME; settings: recombinant enzyme, 1.5 h
[18] = Drug level in human urine treated with JWH-018 by LC-MS/MS analysis; type: ADME, tissue-based; summary of the method: as §3
[19] = molecular target: T4, Cytochrome P450 2C9 (Homo sapiens, UniProt P11712); experiment: Drug metabolism assessed as intrinsic clearance for human recombinant CYP2C9-mediated compound formation per nmol protein treated with AM2201 at 10 uM after 90 mins; type: ADME; settings: recombinant enzyme, 1.5 h
[20] = system: Liver microsome; experiment: Drug metabolism in human liver microsomes assessed as intrinsic clearance per mg protein treated with JWH-018; type: ADME
[21] = molecular target: T5, Cytochrome P450 1A2 (Homo sapiens, UniProt P05177); experiment: Drug metabolism assessed as intrinsic clearance for human recombinant CYP1A2-mediated compound formation per nmol protein treated with JWH-018 at 10 uM after 90 mins; type: ADME; settings: recombinant enzyme, 1.5 h
T5 sequence (P05177 whole entry): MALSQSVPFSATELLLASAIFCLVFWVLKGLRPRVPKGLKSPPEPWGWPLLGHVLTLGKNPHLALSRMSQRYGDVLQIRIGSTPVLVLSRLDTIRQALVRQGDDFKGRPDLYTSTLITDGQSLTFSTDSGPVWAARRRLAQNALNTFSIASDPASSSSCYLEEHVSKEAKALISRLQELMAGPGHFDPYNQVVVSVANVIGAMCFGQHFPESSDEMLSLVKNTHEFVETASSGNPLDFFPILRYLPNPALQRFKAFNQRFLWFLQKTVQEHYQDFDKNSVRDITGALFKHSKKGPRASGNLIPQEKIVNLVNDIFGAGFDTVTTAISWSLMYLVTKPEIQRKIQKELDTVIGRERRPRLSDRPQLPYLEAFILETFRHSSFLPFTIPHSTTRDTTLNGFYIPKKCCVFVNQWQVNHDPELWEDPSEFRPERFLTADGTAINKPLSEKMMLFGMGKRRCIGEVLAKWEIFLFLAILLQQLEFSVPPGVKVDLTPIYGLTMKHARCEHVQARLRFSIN

[22] = system: Liver microsome; experiment: Drug level in human liver microsomes treated with AM2201 at 10 uM after 20 mins by LC-MS/MS analysis; type: ADME; summary of the method: as §2
[23] = molecular target: T6, Cytochrome P450 2D6 (Homo sapiens, UniProt P10635); experiment: Drug metabolism assessed as intrinsic clearance for human recombinant CYP2D6-mediated compound formation per nmol protein treated with JWH-018 at 10 uM after 90 mins; type: ADME; settings: recombinant enzyme, 1.5 h
[24] = system: Liver microsome; experiment: Drug metabolism in human liver microsomes assessed as intrinsic clearance per mg protein treated with AM2201; type: ADME
[25] = molecular target: T5, Cytochrome P450 1A2; experiment: Drug metabolism assessed as intrinsic clearance for human recombinant CYP1A2-mediated compound formation per nmol protein treated with AM2201 at 10 uM after 90 mins; type: ADME; settings: recombinant enzyme, 1.5 h
[26] = molecular target: T3, Cytochrome P450 2C19; experiment: Drug metabolism assessed as intrinsic clearance for human recombinant CYP2C19-mediated compound formation per nmol protein treated with AM2201 at 10 uM after 90 mins; type: ADME; settings: recombinant enzyme, 1.5 h
[27] = molecular target: T6, Cytochrome P450 2D6; experiment: Drug metabolism assessed as intrinsic clearance for human recombinant CYP2D6-mediated compound formation per nmol protein treated with AM2201 at 10 uM after 90 mins; type: ADME; settings: recombinant enzyme, 1.5 h
[28] = molecular target: T4, Cytochrome P450 2C9; experiment: Drug metabolism assessed as intrinsic clearance for human recombinant CYP2C9-mediated compound formation per nmol protein treated with JWH-018 at 10 uM after 90 mins; type: ADME; settings: recombinant enzyme, 1.5 h

Sequence of Cannabinoid receptor 1 (Mus musculus) (P47746 whole entry): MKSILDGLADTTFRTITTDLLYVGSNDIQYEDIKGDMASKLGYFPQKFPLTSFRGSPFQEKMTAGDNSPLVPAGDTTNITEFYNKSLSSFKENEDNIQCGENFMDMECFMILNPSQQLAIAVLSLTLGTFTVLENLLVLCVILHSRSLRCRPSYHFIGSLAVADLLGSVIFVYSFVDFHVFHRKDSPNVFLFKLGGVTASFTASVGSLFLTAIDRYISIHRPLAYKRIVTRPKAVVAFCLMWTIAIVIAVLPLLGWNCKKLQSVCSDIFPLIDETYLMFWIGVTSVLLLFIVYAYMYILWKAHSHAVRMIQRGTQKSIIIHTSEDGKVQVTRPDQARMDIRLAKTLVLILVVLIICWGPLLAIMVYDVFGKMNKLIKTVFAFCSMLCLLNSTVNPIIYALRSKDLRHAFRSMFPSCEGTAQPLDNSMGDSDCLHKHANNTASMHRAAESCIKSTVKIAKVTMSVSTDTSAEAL
T2 sequence (P05181 whole entry): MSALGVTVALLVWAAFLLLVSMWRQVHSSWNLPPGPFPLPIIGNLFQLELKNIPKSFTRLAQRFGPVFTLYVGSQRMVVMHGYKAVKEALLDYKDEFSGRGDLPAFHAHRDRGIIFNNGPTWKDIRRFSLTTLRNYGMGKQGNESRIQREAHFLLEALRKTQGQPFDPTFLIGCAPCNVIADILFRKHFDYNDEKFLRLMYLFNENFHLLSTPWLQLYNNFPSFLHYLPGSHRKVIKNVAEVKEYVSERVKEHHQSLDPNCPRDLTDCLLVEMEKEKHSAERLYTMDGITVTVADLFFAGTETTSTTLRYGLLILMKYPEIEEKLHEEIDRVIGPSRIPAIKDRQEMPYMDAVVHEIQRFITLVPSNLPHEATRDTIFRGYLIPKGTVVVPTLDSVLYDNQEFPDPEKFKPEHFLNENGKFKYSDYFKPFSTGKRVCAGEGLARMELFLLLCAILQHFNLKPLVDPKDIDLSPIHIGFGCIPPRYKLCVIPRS
T1 sequence (P08684 whole entry): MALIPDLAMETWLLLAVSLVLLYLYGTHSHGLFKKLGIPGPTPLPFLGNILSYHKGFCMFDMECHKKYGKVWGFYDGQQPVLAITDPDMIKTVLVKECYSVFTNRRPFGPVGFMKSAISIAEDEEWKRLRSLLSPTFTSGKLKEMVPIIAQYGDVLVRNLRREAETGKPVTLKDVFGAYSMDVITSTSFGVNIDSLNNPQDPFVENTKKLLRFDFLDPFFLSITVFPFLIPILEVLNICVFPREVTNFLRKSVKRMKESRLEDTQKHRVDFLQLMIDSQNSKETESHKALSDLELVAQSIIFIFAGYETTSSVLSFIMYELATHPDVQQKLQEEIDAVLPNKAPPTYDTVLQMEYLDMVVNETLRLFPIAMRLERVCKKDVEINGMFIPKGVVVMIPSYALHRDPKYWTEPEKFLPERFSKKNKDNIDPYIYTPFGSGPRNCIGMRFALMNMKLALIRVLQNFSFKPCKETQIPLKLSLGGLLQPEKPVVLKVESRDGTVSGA
T6 sequence (P10635 whole entry): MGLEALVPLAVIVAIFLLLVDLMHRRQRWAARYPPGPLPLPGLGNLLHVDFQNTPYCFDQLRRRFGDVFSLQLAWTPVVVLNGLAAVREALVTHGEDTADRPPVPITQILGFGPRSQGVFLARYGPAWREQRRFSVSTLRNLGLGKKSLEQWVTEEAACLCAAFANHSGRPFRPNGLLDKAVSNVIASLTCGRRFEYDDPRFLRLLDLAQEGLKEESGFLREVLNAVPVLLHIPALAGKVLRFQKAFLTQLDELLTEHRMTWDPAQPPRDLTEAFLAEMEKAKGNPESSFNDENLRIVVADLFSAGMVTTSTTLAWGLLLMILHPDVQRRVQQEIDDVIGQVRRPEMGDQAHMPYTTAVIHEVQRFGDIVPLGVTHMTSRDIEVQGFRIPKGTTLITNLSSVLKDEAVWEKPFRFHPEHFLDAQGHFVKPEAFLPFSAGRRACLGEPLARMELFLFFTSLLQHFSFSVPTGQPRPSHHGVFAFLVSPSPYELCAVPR
Sequence of Cannabinoid receptor 1 (P47746 whole entry): as the sequence (P47746 whole entry) above
T4 sequence (P11712 whole entry): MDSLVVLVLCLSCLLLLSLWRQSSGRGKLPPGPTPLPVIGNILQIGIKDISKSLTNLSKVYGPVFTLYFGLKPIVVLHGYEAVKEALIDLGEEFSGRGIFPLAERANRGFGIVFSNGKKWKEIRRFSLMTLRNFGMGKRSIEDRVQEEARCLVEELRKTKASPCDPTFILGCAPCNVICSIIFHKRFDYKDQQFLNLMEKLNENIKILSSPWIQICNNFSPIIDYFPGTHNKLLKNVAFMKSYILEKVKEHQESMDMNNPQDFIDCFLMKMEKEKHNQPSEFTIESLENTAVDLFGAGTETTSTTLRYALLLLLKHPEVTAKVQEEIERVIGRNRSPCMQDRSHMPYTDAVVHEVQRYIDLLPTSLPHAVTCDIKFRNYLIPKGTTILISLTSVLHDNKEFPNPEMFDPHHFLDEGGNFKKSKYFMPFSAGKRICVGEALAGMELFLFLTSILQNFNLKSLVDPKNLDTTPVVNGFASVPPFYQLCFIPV
T3 sequence (P33261 whole entry): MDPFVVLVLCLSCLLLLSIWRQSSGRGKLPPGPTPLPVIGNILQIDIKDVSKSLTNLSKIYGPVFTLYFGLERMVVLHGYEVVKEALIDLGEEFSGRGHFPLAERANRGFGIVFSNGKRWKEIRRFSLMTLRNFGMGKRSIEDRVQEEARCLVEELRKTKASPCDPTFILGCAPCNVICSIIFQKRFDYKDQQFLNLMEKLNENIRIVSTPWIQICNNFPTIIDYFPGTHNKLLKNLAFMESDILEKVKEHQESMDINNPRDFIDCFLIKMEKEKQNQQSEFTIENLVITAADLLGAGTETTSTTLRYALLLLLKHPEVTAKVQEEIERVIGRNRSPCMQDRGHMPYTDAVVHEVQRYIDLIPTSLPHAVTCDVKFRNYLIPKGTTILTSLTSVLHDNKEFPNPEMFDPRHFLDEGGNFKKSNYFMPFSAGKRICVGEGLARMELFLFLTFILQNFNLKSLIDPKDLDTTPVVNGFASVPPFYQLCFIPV
Sequence of Cytochrome b5 (P00167 whole entry): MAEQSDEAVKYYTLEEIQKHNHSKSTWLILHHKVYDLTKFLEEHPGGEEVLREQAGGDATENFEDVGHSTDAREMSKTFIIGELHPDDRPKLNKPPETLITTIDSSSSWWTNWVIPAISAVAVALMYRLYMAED

For `CCCCCCC(C)(C)c1ccc([C@@H]2C[C@H](O)CC[C@H]2CCCO)c(O)c1`, the Activity [1] was “inactive” and the Activity [2] was “Active”.
For `CCCCCn1cc(C(=O)c2cccc3ccccc23)c2ccccc21`, the Drug metabolism [3] was “metabolite_not_detected”, the Activity [1] was “inactive” and the Drug metabolism [4] was “metabolite_detected”. For the same compound, the Drug metabolism [5] was “metabolite_detected”, the Drug metabolism [6] was “metabolite_detected” and the Drug metabolism [7] was “metabolite_detected”. The Drug metabolism [8] was “metabolite_not_detected”, the Drug metabolism [9] was “metabolite_not_detected” and the Drug metabolism [10] was “metabolite_not_detected”. The Drug metabolism [11] was “metabolite_not_detected”, the Drug metabolism [12] was “metabolite_detected” and the Ki [13] was 1.3 nM. The Activity [2] was “Active”, the Drug metabolism [14] was “metabolite_detected” and the Drug metabolism [15] was “metabolite_detected”. The Drug metabolism [16] was “metabolite_not_detected”.
With `O=C(c1cccc2ccccc12)c1cn(CCCCCO)c2ccccc12` the CL [17] was 6.5 µL/min, the Drug metabolism [18] was “metabolite_detected” and the CL [19] was 63 µL/min. The CLH [20] was 0.5 µL/min/mg, the Activity [1] was “inactive” and the CL [21] was 157 µL/min. It also gave a Drug metabolism [22] of 8.53 ng/mL, a CL [23] of 9.3 µL/min and a CLH [24] of 0.483 µL/min/g. The Ki [13] was 35 nM, the Activity [2] was “Active” and the CL [25] was 19 µL/min. The CL [26] was 32 µL/min, the CL [27] was 3.7 µL/min and the CL [28] was 1035 µL/min.
